# Assay outcomes: PubChem BioAssay, The Scripps Research Institute Molecular Screening Center
# PRMT1 FP inh: inhibitors of human PRMT1; Q99873; recombinant PRMT1, activity-based probe fluorescence polarization; inhibition, % at 2.79 µM; 370,000 compounds, 1.3% hits; AID 652257;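 active means inhibition above about 21% made by adding two undisclosed values, limit read from the data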
# TCR-CD3 inh: blocks the human TCR-CD3 interaction; TAMRA-labeled TCR probe fluorescence, biochemical; inhibition, % at 9.4 µM; 360,000 compounds, 0.37% hits; AID 651800; in the data active means inhibition above about 19%;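 further: recombinant mutant TCR 2C K166C tagged with TAMRA read by polarization; 0% = receptor in buffer alone and 100% = receptor with positive control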
# SIAE primary: human SIAE inhibition, primary screen | inhibition, % at 9.66 µM | SIAE FP-Rh probe binding, fluorescence polarization | Q9HAT2 | 370,000 compounds, 0.69% hits;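 active means inhibition above a cutoff: mean of compounds within the control limits plus 3 SD of those, cut at about 17% in these data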;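 further: 0% = plate median of compound wells and 100% = probe without SIAE protein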
# ABHD4 inh: ABHD4 (mouse) inhibition, primary FP screen | purified mABHD4, FP-Rh probe fluorescence polarization | inhibition, % at 8.92 µM | Q8VD66 | AID 720543 | 370,000 compounds, 0.54% hits;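 active means inhibition exceeding the mean over every tested compound plus 3 SD, cut at about 30% in these data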;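 further: 0% = plate median of compound wells and 100% = S159A mutant with DMSO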
#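 assay system = mABHD4 protein | compound dosing = single nominal dose of 8.92 µM, 0.89% DMSO final | read-out basis = percent inhibition of probe binding, normalized to plate controls | schedule = Enzyme–compound pre-incubation 45 min, then probe 60 min, both 25 °C | detection = fluorescence polarization, excitation 525 nm, emission 598 nm, BODIPY TMR filters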
# HTRA1 inhibitor: HTRA1 (human) protease inhibition. Q92743. 340,000 compounds, 0.5% hits. recombinant HTRA1, FP-rhodamine activity-based probe, fluorescence polarization. AID 504803. inhibition, % at 5.96 µM; in the data active means inhibition above about 36%;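 further: 0% = enzyme with DMSO and 100% = wells lacking enzyme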
# Target sequence (Q92743 whole entry, looked up): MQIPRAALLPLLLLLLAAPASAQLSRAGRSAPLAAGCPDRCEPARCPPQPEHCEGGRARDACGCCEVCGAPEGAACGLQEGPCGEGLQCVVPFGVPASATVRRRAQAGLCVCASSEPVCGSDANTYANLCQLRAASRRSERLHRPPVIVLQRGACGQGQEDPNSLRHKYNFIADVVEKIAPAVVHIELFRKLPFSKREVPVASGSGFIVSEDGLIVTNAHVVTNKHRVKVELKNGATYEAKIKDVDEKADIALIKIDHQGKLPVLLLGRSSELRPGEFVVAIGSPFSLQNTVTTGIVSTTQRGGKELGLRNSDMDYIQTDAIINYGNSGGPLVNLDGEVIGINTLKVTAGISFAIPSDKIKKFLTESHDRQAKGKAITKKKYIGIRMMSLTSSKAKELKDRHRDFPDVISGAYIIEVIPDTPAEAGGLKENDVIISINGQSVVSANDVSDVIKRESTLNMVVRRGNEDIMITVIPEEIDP
# PAD4 inh: blocks human protein arginine deiminase 4 | Q9UM07 | recombinant PAD4, RCA probe fluorescence polarization | inhibition, % at 6.36 µM | 330,000 compounds, 0.41% hits | AID 485272;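 active means percent inhibition above a cutoff equal to the mean of all tested compounds plus 3 SD, cut at about 15% in these data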;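 further: 0% = PAD4 with RCA probe and DMSO and 100% = probe without PAD4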
# Numbers without * were called inactive; x = not tested or not shown; ! = repeats disagree. An excerpt weighted towards active compounds, which were near 2.9% of everything screened.
SMILES,PRMT1 FP inh,TCR-CD3 inh,SIAE primary,ABHD4 inh,HTRA1 inhibitor,PAD4 inh
CCn1c(=O)cc(N2CCN(c3cccc(C(F)(F)F)c3)CC2)[nH]c1=O,-1,x,-8,-2,x,x
COc1ccc(-[n+]2c(C)cc(/C=C3\Sc4ccccc4N3C)cc2C)cc1,24*,5,1,14,3,-5
COc1ccc(CCNC(=O)Nc2cccs2)c(OC)c1,23*,1,-1,-15,-5,1
COc1ccc(NC(=O)Nc2cc(NC(=O)Nc3ccc(OC)cc3)c(C)nc2C)cc1,1,5,-1,-2,-1,0
CCCCC(CCC(=O)Nc1cccc([N+](=O)[O-])c1)C(=O)O (stereo not given),2,2,-1,10,8,-2
Cc1nn(-c2ccccc2Cl)c(Cl)c1/C=N/Nc1cccc(C(=O)O)c1,1,2,5,9,-2,1
CCOC(=O)c1sc(N(Cc2ccccc2)C(=O)CCl)nc1C,22*,-6,-1,2,-6,5
Oc1ccc(C=Nc2ccc(N3CCOCC3)cc2)c(O)c1,3,-5,6,27,35,12
Nn1c(SCC(=O)N2CCOCC2)nnc1-c1cc(-c2ccc(Cl)cc2)n[nH]1,2,x,4,5,x,x
CCn1c2ccccc2c2cc(C=Nn3c(-c4ccccc4C)n[nH]c3=S)ccc21,23*,x,-14,-46,x,x
O=C(CSC1=NC2(CCCCC2)N=C1c1ccccc1)Nc1ccc2c(c1)OCCO2,22*,-3,6,-3,-24,6
OCC1OC(n2cnc3c(=S)nc[nH]c32)CC1O (stereo not given),21*,-5,2,-11,1,x
CC=CCn1c(SCc2ccccc2)nc2c1c(=O)[nH]c(=O)n2C,24*,11,-1,7,x,x
COCCCN1C(=O)[C@H](CC(=O)NCc2cccc3ccccc23)[C@]2(C(=O)OC)CCCCC=C12,1,x,-8,2,x,x
CCc1nc(C)ccc1OCC(=O)NCCCN(C)C,-3,8,20*,17,9,-1
CCOC(=O)c1ccc(-c2ccc3ncnc(NCc4csc(C)n4)c3c2)o1,5,-2,-9,0,x,x
COC(=O)[C@]12C[C@H](CC(=O)NCCCCc3ccccc3)C(=O)N(Cc3ccco3)C1=C[C@H](C(C)(C)C)O[C@@H]2C,4,x,-5,-8,x,x
COc1ccc(N2CCN(C(=O)c3ccc4c(c3)NC(=O)C(CSCc3ccccc3F)N4)CC2)cc1 (stereo not given),37*,-9,7,2,10,x
O=C(c1ccncc1)N1CCC(Oc2cccnc2)CC1,-5,x,0,-1,x,x
CC1CCCN(Cc2c(O)ccc3c2O/C(=C\c2ccco2)C3=O)C1 (stereo not given),22*,6,7,13,18,-4
CCCCCCCCn1ccc(=N)cc1,-3,2,-3,2,6,1
COC(=O)CCN(Cc1ccc(OC)cc1OC)S(=O)(=O)c1ccccc1Br,0,3,-5,-9,x,x
Cc1ccc(C(=O)N/C(=C/c2ccco2)C(=O)NCc2ccco2)cc1,11,-7,-1,8,-1,0
Cc1ccc(C2C(C#N)=C(N)N(N(C)C)C3=C2C(=O)CCC3)cc1 (stereo not given),-3,-13,-5,-2,4,2
COc1cc(N2C(=O)C=CC2=O)c(OC)cc1Cl,90*,5,6,-3,-10,-4
SMILES,PRMT1 FP inh,TCR-CD3 inh,SIAE primary,ABHD4 inh,HTRA1 inhibitor,PAD4 inh
O=C1c2ccccc2-c2onc3ccc(NCCCn4ccnc4)c1c23,x,x,x,x,x,106*
CCOc1ccc(C=Nn2c(-c3ccc(F)cc3)n[nH]c2=S)cc1,23*,x,1,1,x,x
CN1c2ccccc2C(O)=C(C(=S)Nc2ccccc2)S1(=O)=O,22*,0,-6,-5,-3,-4
COC(=O)C[C@@H]1CC[C@@H]2[C@H](COc3ccc(NC(=O)c4ccc(F)c(F)c4)cc3C(=O)N2C)O1,1,x,9,6,x,x
Cc1ccc2[nH]c3c(c2c1)CN(C(=O)CN(C)CC1OCCO1)CC3,22*,2,-2,-2,0,-13
COC(=O)C1=C(C)N(Cc2ccccc2C(F)(F)F)C(=NCc2ccc(OC)cc2)NC1c1ccc(F)cc1 (stereo not given),-7,-3,-5,21,x,x
Cc1nn(CC(=O)NC2C(=O)N3C(C(=O)O)=C(CSc4nnnn4C)CSC23)cc1Br (stereo not given),22*,-7,-2,7,2,-8
COc1ccc2c(c1)N[C@@](CCN1C(=O)c3ccccc3C1=O)(c1[nH]c3ccccc3c1CCN1C(=O)c3ccccc3C1=O)C2=O,6,x,-11,-7,x,x
c1coc(-c2nc3c4ccccc4ccn3c2Cc2ccsc2)c1,32*,4,-4,3,x,x
Cc1ncc(CO)c(/C=N/NC(=S)Nc2ccc(Cl)c(Cl)c2)c1O,2,13,19*,-14,16,2
Cc1ccc(N(Cc2cc(=O)[nH]c3ccccc23)C(=O)CCl)c(C)c1,3,3,-15,4,0,4
Clc1ccc2nc(-c3ccco3)c(Cc3ccccc3)n2c1,24*,-1,1,2,x,x
CCOC(=O)N[C@H](C(=O)N1CCC[C@H]1C(=O)NCCc1ccccc1Cl)C1CCCCC1,-3,5,2,1,x,x
Cc1ccc(N=C2NC(=O)/C(=C/C=C/c3ccco3)S2)cc1,23*,8,14,19,20,-18
CCCCN(C(=O)c1cc(-c2ccco2)nc2ccccc12)c1c(N)n(CCCC)c(=O)[nH]c1=O,22*,18,5,7,4,-4
COc1cc(SC)ccc1C(=O)Nc1ccon1,24*,-1,-7,-11,-8,8
Cc1ccc(S(=O)(=O)N2CCCC2C(=O)N2CCN(c3ccccc3)CC2)cc1C (stereo not given),-6,x,-6,-3,x,x
Nc1[nH]c(C(=O)c2ccccc2)c(-c2ccc(Cl)cc2Cl)c1C(=O)NCCC1=CCCCC1,6,x,-5,-6,x,x
COc1ccc(NC(=S)Nc2cccc(Cl)c2)cc1OC,24*,4,3,27,2,0
Cc1cc(O)c2c(c1O)C(=O)[C@]13C(=C2O)C(=O)[C@@H]2[C@@H](O)[C@H]1[C@@H]1[C@H](O)[C@H]3C(=O)C3=C(O)c4c(O)cc(C)c(O)c4C(=O)[C@]312,x,x,x,x,41*,-24
Cc1nc2cc[nH]n2c(=O)c1CCc1ccccc1,3,-3,3,-4,x,x
O=C(O)CN1C(=O)/C(=C\c2cccc(OCc3ccccc3)c2)SC1=S,30*,9,1,0,-9,1
